A selection: hits, their analogues and other compounds. The true share with any hit is near 2.6%.
TbMetRS inhib = blocks T. brucei methionyl-tRNA synthetase activity | purified T. brucei MetRS, ATP depletion, Kinase-Glo luminescence | inhibition, % at 11.9 µM | 360,000 tested, 0.4% active | AID 624268;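 active = inhibition above a per-plate cutoff of the control wells' mean inhibition plus 3 SD, cut at about 5.5% in these data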
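Dosing: 11.9 µM single point; system: parasite MetRS enzyme; technique: luminescence of leftover ATP; times: 15 min enzyme-compound preincubation, 2 h reaction, 10 min detection, 25 °C; replicates: each compound tested once; read-out basis: percent inhibition relative to median high and low control wells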
hiPSC survival = enhancers of human iPSC single-cell survival; hiPSC single-cell survival, ATPlite luminescence; 100% = ROCK inhibitor wells, 0% = DMSO; survival enhancement, % at 20 µM; 360,000 tested, 0.044% active; AID 602274; in the data active = survival enhancement above about 18%;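 note: cells exposed to compounds for 16 hours before the ATP read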
Exocytosis inh = blocks lytic granule exocytosis; TALL-104 LAMP-1 surface exposure, flow cytometry; cells stimulated with thapsigargin and PMA; inhibition, % at 10 µM; 360,000 tested, 0.66% active; AID 651702;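 active = inhibition above about 55%, limit read from the data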
MC4R barr agon = human MC4R agonism via beta-arrestin; activation, % at 8.9 µM; U2OS MC4R beta-arrestin complementation, luminescence; percent of melanotan II response, DMSO zero; P32245; 360,000 tested, 0.98% active;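 active = activation above a per-plate cutoff, the mean activation of sample wells on that plate plus 3 SD, cut at about 8% in these data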
MC4R antagonist = blocks human MC4R cAMP signaling | P32245 | MC4R-expressing cells, MTII-stimulated cAMP, LANCE TR-FRET | inhibition, % at 6.5 µM | 360,000 tested, 0.48% active | AID 540295;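 active = inhibition above its plate's cutoff, the mean of tested wells on that plate plus 3 SD, cut at about 29% in these data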
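Material: human MC4R-expressing U2OS cells. Probe or stimulus: Melanotan II challenge. Dosing: 6.5 µM single dose. Times: 30-min compound, 1-h challenge, 1-h detection, room temperature. Technique: TR-FRET with Eu-cAMP and labeled anti-cAMP, 671 nm. Replication: singlicate.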
ABCB6 inh 2 = inhibitors of human ABC transporter ABCB6 | AID 602162 | 360,000 tested, 0.19% active | K562-ABCB6 porphyrin accumulation, flow cytometry, 1 h; stronger effect = lower value | Q9NP58 | fluorescence ratio to DMSO, % at 10 µM;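 active = fluorescence ratio to DMSO below 75%, the collection mean minus 3 SD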;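 note: signal is porphyrin accumulated inside mitochondria; lower ratio means ABCB6 inhibition with less porphyrin fluorescence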
Target sequence (Q9NP58 whole entry, looked up): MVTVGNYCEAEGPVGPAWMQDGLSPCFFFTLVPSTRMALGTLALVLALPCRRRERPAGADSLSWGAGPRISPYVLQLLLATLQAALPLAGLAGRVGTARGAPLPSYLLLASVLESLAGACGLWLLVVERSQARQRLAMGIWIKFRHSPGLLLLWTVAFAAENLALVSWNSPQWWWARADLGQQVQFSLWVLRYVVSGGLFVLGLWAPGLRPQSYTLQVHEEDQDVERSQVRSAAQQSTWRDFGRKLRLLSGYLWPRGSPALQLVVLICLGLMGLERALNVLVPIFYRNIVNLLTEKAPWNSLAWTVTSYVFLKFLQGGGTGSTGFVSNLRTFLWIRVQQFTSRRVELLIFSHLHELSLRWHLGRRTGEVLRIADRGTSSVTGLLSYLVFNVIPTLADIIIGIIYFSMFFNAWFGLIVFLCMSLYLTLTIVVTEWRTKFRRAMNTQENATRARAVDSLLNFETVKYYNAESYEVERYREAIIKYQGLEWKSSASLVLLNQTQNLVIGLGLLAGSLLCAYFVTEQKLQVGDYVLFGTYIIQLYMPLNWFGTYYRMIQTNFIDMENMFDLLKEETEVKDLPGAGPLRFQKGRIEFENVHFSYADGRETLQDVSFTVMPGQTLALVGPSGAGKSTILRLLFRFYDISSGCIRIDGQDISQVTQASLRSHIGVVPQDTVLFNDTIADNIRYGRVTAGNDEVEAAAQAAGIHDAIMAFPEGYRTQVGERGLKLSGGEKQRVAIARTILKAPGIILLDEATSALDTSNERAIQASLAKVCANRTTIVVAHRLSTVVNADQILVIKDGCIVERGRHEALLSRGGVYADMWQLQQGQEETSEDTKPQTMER
MC4R barr conf = human MC4R beta-arrestin agonism confirmation; AID 602192; shares compounds with MC4R barr agon; activation, % at 8.9 µM; U2OS MC4R beta-arrestin recruitment, luminescence; scaled DMSO 0%, Melanotan II 100%; 2,400 tested, 31% active;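 active = mean activation across replicates above the hit cutoff set in the earlier primary screen, cut at about 8% in these data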
MOR DOR agonist = OPRM1-OPRD1 heterodimer agonism counter-screen; shares compounds with MC4R barr agon; U2OS PathHunter beta-arrestin, beta-gal luminescence; percent of deltorphin B response, DMSO zero; activation, % at 9.2 µM; 2,400 tested, 5.8% active;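 active = mean activation across replicates exceeds the hit threshold derived in the earlier primary screen, cut at about 18% in these data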
Hits are given with their value; – = inactive; ? = inconclusive; · = no result given.

SMILES	TbMetRS inhib	hiPSC survival	Exocytosis inh	MC4R barr agon	MC4R antagonist	ABCB6 inh 2	MC4R barr conf	MOR DOR agonist
COc1ccccc1CCC(=O)Nc1cccc(S(=O)(=O)N2CCOCC2)c1	–	–	–	–	–	–	·	·
CCCCCCCCCCCCCCCC(=O)NCCO	–	–	–	12	–	–	–	–
NS(=O)(=O)c1cccc(NC(=O)CSc2nc3ccccc3c(=O)n2CCCN2CCOCC2)c1	–	–	–	–	–	–	·	·
O=C(/C=C/c1cccs1)c1ccc([N+](=O)[O-])cc1	–	–	–	11	–	–	–	–
CCc1ccc(NC(=S)N2CCCC(C(F)(F)F)C2)cc1 (centres undefined)	–	–	–	–	–	–	·	·
O=C(Nc1cccnc1)c1cccc(F)c1	–	–	–	–	–	–	·	·
C[n+]1ccccc1/C=C1\Sc2ccccc2N1CCO	–	–	–	–	–	–	·	·
CC(=O)Nc1nc2ccccc2n1CCOc1ccccc1	–	–	–	–	–	–	·	·
O=C(Cc1cccs1)Nc1nnc(SCc2cccc3ccccc23)s1	–	–	–	12	–	–	–	–
Cc1c([N+](=O)[O-])cc(C(=O)Nc2ccc(NC(=O)c3ccco3)cc2)cc1[N+](=O)[O-]	–	–	–	10	–	–	–	–
FC(F)(F)c1cccc(-c2cncc(N3CCN(CCN4CCCC4)CC3)n2)c1	–	–	–	–	–	–	·	·
CCOc1ccc(CNC(=O)Cn2c(=O)c3cccn3c3ccccc32)cc1	–	–	–	22	–	–	–	–
O=C(COc1ccccc1)Nc1nnc(COc2ccccc2)s1	–	–	–	9.9	–	–	–	–
O=C(COC(=O)c1nn(-c2ccccc2C(F)(F)F)cc1O)c1ccc(OC(F)F)cc1	–	–	–	11	–	–	–	–
Cc1noc(C)c1COc1cccc(C(=O)OCC(=O)NC(=O)c2ccc(OC(F)F)cc2)c1	–	–	–	25	–	–	–	–
O=C(CC1C(=O)NCCN1CC(c1ccccc1)c1ccccc1)NC1CC1 (centres undefined)	–	–	–	–	–	–	·	·
Cc1noc(C)c1CSc1nc2sc(C)c(C)c2c(=O)n1-c1ccccc1	–	–	–	11	–	–	–	–
O=C(CSc1nc2c(c(=O)[nH]1)CCC2)Nc1ccc(F)cc1	–	–	–	–	–	–	·	·
CC(=O)Nc1nnc(SCc2cc(=O)c(OC(=O)c3ccccc3)co2)s1	–	–	–	–	–	–	·	·
Cc1ccc2nc(-c3ccc(NC(=O)c4ccco4)cc3)[nH]c2c1	–	–	–	–	–	–	·	·
O=C(COC(=O)/C=C/c1ccc(Cl)cc1)Nc1ccc2c(c1)OCCO2	–	–	–	24	–	–	–	–
CCOc1ccc(Nc2nc(-c3cccnc3)cs2)cc1	–	–	–	25	–	–	–	–
NC(Cc1ccc(Cl)cc1)c1csc(Nc2ccc(-c3ccccc3)nn2)n1 (centres undefined)	–	–	–	14.6	–	–	33.3	–
O=C(CC12CC3CC(CC(C3)C1)C2)Nc1ccccc1N1CCOCC1	–	–	–	–	–	–	·	·
CCSc1nnc(NC(=O)C2CCCCC2C(=O)O)s1 (centres undefined)	–	–	–	–	–	–	·	·
SMILES	TbMetRS inhib	hiPSC survival	Exocytosis inh	MC4R barr agon	MC4R antagonist	ABCB6 inh 2	MC4R barr conf	MOR DOR agonist
Cc1onc(-c2ccccc2)c1C(=O)Nc1nc(-c2cc(F)ccc2F)cs1	–	–	–	33.8	–	–	–	–
Cc1cccc(NC(=O)Cn2c(=O)oc3ccccc32)c1	–	–	–	–	–	–	·	·
COc1cccc(-c2ccc(C#N)c(SCC(=O)NCCc3cccc(Cl)c3)n2)c1	–	–	–	13	–	–	18	20
C=CCNC(=O)NC(=O)COC(=O)/C(C#N)=C/c1cc(C)n(CCC(C)C)c1C	–	–	–	10	–	–	–	–
COc1cccc2cc(-c3nnc(SCC(=O)Nc4cc(C(F)(F)F)ccc4Cl)n3N)oc12	–	–	–	21.1	–	–	–	–
O=C(Nc1nc2ccccc2n1CCN1CCOCC1)c1ccc(Cn2cc([N+](=O)[O-])cn2)o1	–	–	–	–	–	–	·	·
Cc1cc2n(n1)C(c1cccs1)Nc1ccccc1-2 (centres undefined)	–	–	–	–	–	–	·	·
Cc1ccc(C(=O)Cn2c(C(=O)/C=C/c3ccccc3)nc3ccccc32)cc1	–	–	–	20	–	–	21	–
COc1cc(OC)cc(C(=O)OCC(=O)NC(c2ccccc2)c2ccccc2)c1	–	–	–	13	–	–	–	–
Cc1ccc(C(=O)Nc2nc(C(N)Cc3ccc(C(F)(F)F)cc3)cs2)cc1 (centres undefined)	–	–	?	10.8	–	–	24.5	–
COC(=O)c1cc(Nc2cc(C)c3c(O)cccc3n2)cc(C(=O)OC)c1	–	–	–	12	–	–	–	–
Cc1ccc(C(=O)C(C)Oc2cccc(NC(=O)c3ccco3)c2)cc1 (centres undefined)	–	–	–	–	–	–	·	·
CSCC[C@H](CO)NC(=O)[C@H]1O[C@@H](n2cnc3c(N)ncnc32)[C@H](O)[C@@H]1O	–	–	–	·	·	–	·	·
Cc1ccnc(NC(=O)CCC(=O)N(Cc2ccco2)C(C(=O)NC(C)C)c2ccc(F)cc2)c1 (centres undefined)	–	–	–	–	–	–	·	·
O=C(COC(=O)CCc1c[nH]c2ccccc12)Nc1cc([N+](=O)[O-])ccc1Cl	–	–	–	–	–	–	·	·
Cc1nn(-c2ccccn2)c(C)c1Oc1ccccc1O	–	–	–	–	–	–	·	·
Cc1ccc(S(=O)(=O)c2nc(-c3ccccc3Cl)oc2N2CCN(C)CC2)cc1	–	–	–	–	–	–	·	·
COc1ccccc1NC(=O)Nc1nc(C(N)Cc2ccc(C(F)(F)F)cc2)cs1 (centres undefined)	–	–	–	20.7	–	–	11.3	–
CC(C)(C)c1ccc(S(=O)(=O)NCCOCC(F)(F)C(F)F)cc1	–	–	–	12.6	–	–	–	–
O=C(/C=C/c1cccs1)Nc1ccc([N+](=O)[O-])cc1	–	–	–	–	–	–	·	·
Cc1ccccc1OCC(=O)N=Nc1c(O)n(C)c2ccccc12	–	–	–	18	–	–	–	–
